How the values were obtained:
[1] = AUC (0 to 24 hrs) in Sprague-Dawley rat at 320 mg/kg, po by HPLC/MS/MS analysis; assay type: ADME, organism-based; design: time < 24 hr, dose 320 mg/kg, route oral; details: plasma
Summary of the method: (§1)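 Sprague-Dawley rats (250 ± 5.0 g), n = 8/group, dosed iv via lateral tail vein at 16 mg/kg in 100% saline or by oral gavage at 320 mg/kg as suspension in 0.5% methylcellulose. Serial tail-vein blood into heparinized tubes at 30 min, 1, 2, 3, 4, 5, 6, 7 and 24 h. Plasma treated by acetonitrile protein precipitation, then HPLC/MS on C18 column, 40 °C.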

Mus musculus [2] = test: Antinociceptive activity in ip dosed Kun Ming mouse pain model assessed as reduction in licking and biting time during phase-1 administered 15 mins prior to formalin challenge relative to vehicle-treated control; assay type: functional
Summary of the method: (§2)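 Kun Ming mice (20 ± 2.0 g), 10–12 per group, given vehicle (30% PEG 400) or drug ip at 10 mL/kg 15 min before intraplantar formalin. Time spent licking or biting the injected paw scored at 0–5 min (phase I) and 15–45 min (phase II). Effect (%) = (LTV − LTD)/LTV × 100.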

[3] = Displacement of [3H]-DTG from sigma-2 receptor in Dunkin Hartley guinea pig brain membrane after 120 mins by liquid scintillation counting analysis in presence of (+)-SKF10047; design: species or system Cavia porcellus
Rattus norvegicus [4] = test: Antineuropathic pain activity in po dosed Sprague-Dawley rat chronic constriction injury model assessed as inhibition of thermal hypersensitivity measured on day 15 relative to sham-treated control; assay type: functional
Summary of the method: (§3)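 Sprague-Dawley rats, sciatic nerve chronic constriction injury (four loose 4-0 silk ligatures, chloral hydrate anaesthesia); sham has nerve exposed without ligation. Model confirmed on day 14. Oral dosing in 0.5% methylcellulose, 10 mL/kg, twice daily on days 15–18. Read after first dose (day 15) and last dose (day 18). Von Frey withdrawal threshold and radiant-heat plantar withdrawal latency (30 s cutoff), each paw sampled four times and averaged; 10 rats/group.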

[5] = biological target: Glutamate NMDA receptor (Rattus norvegicus) (UniProt P35439+Q00959+Q00960+Q00961+Q62645+Q8VHN2+Q9R1M7); test: Displacement of [3H]-glycine from rat hippocampal membrane NMDA receptor at 1 uM after 30 mins by liquid scintillation counting analysis
[6] = biological target: Histamine H3 receptor (Rattus norvegicus) (UniProt Q9QYN8); test: Displacement of [3H]-N-alpha-methylhistamine from rat cerebral cortex histamine H3 receptor at 1 uM after 30 mins by liquid scintillation counting analysis; assay type: tissue-based
Sequence of Histamine H3 receptor (Rattus norvegicus) (Q9QYN8 whole entry): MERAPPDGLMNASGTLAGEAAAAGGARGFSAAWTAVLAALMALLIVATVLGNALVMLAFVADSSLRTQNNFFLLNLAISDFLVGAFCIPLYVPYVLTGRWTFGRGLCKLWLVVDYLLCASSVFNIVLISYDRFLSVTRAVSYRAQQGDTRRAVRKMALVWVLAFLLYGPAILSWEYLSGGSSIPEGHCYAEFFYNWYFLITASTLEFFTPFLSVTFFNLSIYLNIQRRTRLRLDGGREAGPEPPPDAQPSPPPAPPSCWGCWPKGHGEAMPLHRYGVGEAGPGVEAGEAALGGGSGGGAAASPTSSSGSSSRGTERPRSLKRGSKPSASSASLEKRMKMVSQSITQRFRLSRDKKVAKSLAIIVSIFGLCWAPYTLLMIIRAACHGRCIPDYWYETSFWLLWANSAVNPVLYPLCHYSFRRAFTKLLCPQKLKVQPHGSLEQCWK

[7] = biological target: T1, 5-hydroxytryptamine receptor 1A (Rattus norvegicus) (UniProt P19327); test: Displacement of [3H]-8-OH-DPAT from rat cerebral cortex 5-HT1A receptor at 1 uM after 30 mins by liquid scintillation counting analysis; assay type: tissue-based
T1 sequence (whole entry): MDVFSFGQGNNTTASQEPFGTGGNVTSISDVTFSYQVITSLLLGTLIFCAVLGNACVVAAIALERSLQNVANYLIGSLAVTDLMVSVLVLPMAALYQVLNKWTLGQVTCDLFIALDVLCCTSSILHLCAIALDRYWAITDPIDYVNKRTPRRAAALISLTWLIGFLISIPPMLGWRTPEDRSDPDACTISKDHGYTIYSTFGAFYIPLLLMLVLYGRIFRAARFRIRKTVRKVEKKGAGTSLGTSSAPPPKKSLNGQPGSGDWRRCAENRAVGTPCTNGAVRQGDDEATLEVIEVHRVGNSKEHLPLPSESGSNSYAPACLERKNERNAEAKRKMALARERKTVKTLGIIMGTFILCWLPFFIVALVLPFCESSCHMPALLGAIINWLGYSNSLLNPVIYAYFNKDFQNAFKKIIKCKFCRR

Mus musculus [8] = test: Antinociceptive activity in ip dosed Kun Ming mouse pain model assessed as reduction in licking and biting time during phase-2 administered 15 mins prior to formalin challenge relative to vehicle-treated control; assay type: functional; summary of the method: as §2
Rattus norvegicus [9] = test: Cmax in Sprague-Dawley rat at 320 mg/kg, po by HPLC/MS/MS analysis; assay type: ADME, organism-based; design: dose 320 mg/kg, route oral; details: in vivo; summary of the method: as §1
[10] = Oral bioavailability in Sprague-Dawley rat at 320 mg/kg; assay type: ADME, organism-based; details: in vivo
[11] = Acute toxicity in po dosed Kun Ming mouse after 24 hrs; assay type: organism-based; details: in vivo
Rattus norvegicus [12] = test: Antineuropathic pain activity in po dosed Sprague-Dawley rat chronic constriction injury model assessed as inhibition of thermal hypersensitivity measured on day 18 by repeated dose treatment assay relative to sham-treated control; assay type: functional; summary of the method: as §3
Mus musculus [13] = test: Toxicity in Kun Ming mouse at 20 to 80 mg/kg, ip measured after 30 to 120 mins by rotarod test; assay type: organism-based; design: route intraperitoneal; details: in vivo
Summary of the method: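 Rotarod test in Kun Ming mice pretrained to stay 300 s at 10 rpm. Latency to fall from drum turning at 10 rpm measured 30, 60, 90 and 120 min after ip dosing; 8–10 mice per group.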

[14] = AUC (0 to 24 hrs) in Sprague-Dawley rat at 16 mg/kg, iv by HPLC/MS/MS analysis; details: plasma
[15] = biological target: Adrenergic receptor alpha-1 (Rattus norvegicus) (UniProt P15823+P23944+P43140); test: Displacement of [3H]-prazosin from rat cerebral cortex adrenergic alpha-1 receptor at 1 uM after 60 mins by liquid scintillation counting analysis; assay type: tissue-based
[16] = biological target: 5-hydroxytryptamine receptor 2A (Rattus norvegicus) (UniProt P14842); test: Displacement of [3H]-ketanserin from rat cerebral cortex 5-HT2A receptor at 1 uM after 15 mins by liquid scintillation counting analysis; assay type: tissue-based
Sequence of 5-hydroxytryptamine receptor 2A (Rattus norvegicus) (P14842 whole entry): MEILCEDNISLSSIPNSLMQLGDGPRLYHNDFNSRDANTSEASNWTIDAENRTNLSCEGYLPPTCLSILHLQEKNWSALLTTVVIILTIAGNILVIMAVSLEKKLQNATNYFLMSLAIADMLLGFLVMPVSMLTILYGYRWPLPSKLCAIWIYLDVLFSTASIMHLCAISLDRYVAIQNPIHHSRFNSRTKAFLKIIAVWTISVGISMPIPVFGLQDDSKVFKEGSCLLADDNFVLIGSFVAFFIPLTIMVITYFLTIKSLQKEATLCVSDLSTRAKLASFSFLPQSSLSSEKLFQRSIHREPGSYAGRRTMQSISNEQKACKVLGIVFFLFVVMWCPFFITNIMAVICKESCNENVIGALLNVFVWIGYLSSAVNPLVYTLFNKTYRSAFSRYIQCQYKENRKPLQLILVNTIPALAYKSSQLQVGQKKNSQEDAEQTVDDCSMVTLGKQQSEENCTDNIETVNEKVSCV

[17] = biological target: Adrenergic receptor alpha-2 (Rattus norvegicus) (UniProt P22086+P19328+P22909); test: Displacement of [3H]-rauwolscine from rat cerebral cortex adrenergic alpha-2 receptor at 1 uM after 60 mins by liquid scintillation counting analysis; assay type: tissue-based
Rattus norvegicus [18] = test: Antineuropathic pain activity in po dosed Sprague-Dawley rat chronic constriction injury model assessed as inhibition of mechanical allodynia measured on day 18 by repeated dose treatment assay relative to sham-treated control; assay type: functional; summary of the method: as §3
Mus musculus [19] = test: Antinociceptive activity in Kun Ming mouse pain model assessed as reduction in licking and biting time during phase-2 at 80 mg/kg, ip administered 15 mins prior to formalin challenge relative to vehicle-treated control; assay type: functional; details: route intraperitoneal; summary of the method: as §2
[20] = biological target: Sodium channel protein type 9 subunit alpha (Homo sapiens) (UniProt Q15858); test: Inhibition of from human Nav 1.7 channel expressed in HEK293 cells at 1 uM after 5 mins by electrophysiological analysis; assay type: cell-based
Sequence of Sodium channel protein type 9 subunit alpha (Homo sapiens) (Q15858 whole entry, looked up): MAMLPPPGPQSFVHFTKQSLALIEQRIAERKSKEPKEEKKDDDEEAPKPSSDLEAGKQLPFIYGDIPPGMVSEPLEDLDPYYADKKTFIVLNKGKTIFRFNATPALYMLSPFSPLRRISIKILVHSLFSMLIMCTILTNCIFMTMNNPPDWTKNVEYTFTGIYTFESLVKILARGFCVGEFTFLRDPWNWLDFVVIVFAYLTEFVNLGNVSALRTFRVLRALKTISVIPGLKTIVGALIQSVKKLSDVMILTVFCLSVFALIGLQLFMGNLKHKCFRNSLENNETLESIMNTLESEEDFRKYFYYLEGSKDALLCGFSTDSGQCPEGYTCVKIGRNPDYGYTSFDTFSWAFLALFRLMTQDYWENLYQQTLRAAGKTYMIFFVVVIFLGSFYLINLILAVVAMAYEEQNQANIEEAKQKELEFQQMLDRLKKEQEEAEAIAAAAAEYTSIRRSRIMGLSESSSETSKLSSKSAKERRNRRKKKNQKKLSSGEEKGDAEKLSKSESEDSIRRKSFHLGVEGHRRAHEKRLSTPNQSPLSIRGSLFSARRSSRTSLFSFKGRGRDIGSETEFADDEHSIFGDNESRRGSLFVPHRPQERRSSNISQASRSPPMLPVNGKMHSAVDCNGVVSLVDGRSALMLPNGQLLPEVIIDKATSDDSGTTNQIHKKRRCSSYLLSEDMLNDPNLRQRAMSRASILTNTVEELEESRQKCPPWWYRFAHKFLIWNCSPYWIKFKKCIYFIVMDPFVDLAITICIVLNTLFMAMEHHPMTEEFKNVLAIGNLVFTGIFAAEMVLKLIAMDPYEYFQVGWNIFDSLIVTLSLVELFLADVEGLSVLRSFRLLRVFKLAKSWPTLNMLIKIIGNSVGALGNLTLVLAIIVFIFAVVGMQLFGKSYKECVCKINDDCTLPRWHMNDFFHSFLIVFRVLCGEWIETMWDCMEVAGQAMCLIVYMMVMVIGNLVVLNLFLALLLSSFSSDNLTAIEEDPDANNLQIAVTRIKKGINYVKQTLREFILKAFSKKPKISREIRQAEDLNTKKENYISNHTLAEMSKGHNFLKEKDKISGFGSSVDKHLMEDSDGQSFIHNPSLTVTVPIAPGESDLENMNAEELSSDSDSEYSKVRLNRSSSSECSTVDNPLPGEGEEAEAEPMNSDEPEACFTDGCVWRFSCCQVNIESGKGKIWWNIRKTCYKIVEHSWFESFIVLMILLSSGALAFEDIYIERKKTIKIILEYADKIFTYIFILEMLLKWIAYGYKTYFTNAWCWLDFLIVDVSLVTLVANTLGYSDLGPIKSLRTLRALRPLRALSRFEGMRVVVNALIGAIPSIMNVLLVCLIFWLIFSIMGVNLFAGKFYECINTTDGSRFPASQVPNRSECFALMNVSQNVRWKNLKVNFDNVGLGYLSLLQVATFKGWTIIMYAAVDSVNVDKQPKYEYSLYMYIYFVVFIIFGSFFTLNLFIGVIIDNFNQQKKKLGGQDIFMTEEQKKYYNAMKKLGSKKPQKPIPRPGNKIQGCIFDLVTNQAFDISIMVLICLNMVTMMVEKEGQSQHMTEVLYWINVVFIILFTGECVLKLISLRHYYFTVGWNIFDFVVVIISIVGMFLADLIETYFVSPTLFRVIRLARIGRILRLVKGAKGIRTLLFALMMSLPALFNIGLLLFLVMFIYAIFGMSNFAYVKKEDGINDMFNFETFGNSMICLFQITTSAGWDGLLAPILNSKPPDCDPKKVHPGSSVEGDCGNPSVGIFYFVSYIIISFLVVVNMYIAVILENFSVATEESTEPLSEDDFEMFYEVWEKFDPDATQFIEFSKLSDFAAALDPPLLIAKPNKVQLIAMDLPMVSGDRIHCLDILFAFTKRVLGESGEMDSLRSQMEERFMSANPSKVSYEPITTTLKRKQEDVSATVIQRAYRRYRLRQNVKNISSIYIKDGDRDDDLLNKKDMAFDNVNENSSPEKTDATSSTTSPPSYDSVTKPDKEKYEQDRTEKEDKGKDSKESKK

[21] = biological target: Sodium-dependent serotonin transporter (Rattus norvegicus) (UniProt P31652); test: Displacement of [3H]-paroxetine from rat cerebral cortex serotonin HT transporter at 1 uM after 10 mins by liquid scintillation counting analysis; assay type: tissue-based
Sequence of Sodium-dependent serotonin transporter (Rattus norvegicus) (P31652 whole entry): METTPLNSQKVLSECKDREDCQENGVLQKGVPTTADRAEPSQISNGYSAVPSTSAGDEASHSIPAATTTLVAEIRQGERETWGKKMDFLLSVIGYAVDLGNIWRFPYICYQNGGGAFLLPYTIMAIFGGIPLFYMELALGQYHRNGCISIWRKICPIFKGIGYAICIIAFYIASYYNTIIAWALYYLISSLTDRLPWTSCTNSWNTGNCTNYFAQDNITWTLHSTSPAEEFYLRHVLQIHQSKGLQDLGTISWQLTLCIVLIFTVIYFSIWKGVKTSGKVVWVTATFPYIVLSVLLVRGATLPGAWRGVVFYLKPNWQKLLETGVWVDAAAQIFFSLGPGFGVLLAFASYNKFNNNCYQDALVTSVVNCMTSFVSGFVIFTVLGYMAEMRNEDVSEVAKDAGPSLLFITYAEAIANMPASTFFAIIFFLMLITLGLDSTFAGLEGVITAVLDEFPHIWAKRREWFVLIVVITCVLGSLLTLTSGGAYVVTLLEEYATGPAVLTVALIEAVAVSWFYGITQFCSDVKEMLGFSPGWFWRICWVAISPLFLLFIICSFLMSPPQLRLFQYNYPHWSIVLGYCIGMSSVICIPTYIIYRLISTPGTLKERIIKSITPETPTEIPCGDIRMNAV

[22] = AUC (0 to infinity) in Sprague-Dawley rat at 320 mg/kg, po by HPLC/MS/MS analysis; assay type: ADME, organism-based; design: dose 320 mg/kg, route oral, time infinity; details: plasma; summary of the method: as §1
[23] = Tmax in Sprague-Dawley rat at 320 mg/kg, po by HPLC/MS/MS analysis; assay type: ADME, organism-based; design: dose 320 mg/kg, route oral; details: in vivo; summary of the method: as §1
[24] = biological target: Sigma non-opioid intracellular receptor 1 (Cavia porcellus, UniProt Q60492); test: Displacement of [3H]-(+)-pentazocine from sigma-1 receptor in Dunkin Hartley guinea pig brain membranes after 180 mins by liquid scintillation counting analysis; design: species or system Membrane
Sequence of Sigma non-opioid intracellular receptor 1 (Q60492 whole entry): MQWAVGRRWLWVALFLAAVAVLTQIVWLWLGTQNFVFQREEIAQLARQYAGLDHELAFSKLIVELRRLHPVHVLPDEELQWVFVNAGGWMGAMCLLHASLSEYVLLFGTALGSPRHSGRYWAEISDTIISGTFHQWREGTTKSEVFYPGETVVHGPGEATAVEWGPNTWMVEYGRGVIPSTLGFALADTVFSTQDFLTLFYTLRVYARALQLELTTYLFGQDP

Question: Which AUC(0-t) at 24 h [1] does the source give for Cc1nc(-c2ccc(Cl)cc2)nc(OCCCN2CCCCC2)c1Cl here?
Answer: 54700 ng·h/mL

Question: What about the Activity (Mus musculus [2]) of the same compound?
Answer: Dose-dependent effect

Question: What about the ED50 (Mus musculus [2]) of the same compound?
Answer: 48.4 mg/kg

Question: What about the Ki [3] of the same compound?
Answer: 1420 nM

Question: What about the inhibition (Rattus norvegicus [4]) of the same compound?
Answer: Dose-dependent effect

Question: And the ED50 (Rattus norvegicus [4]; 360 h)?
Answer: 47.2 mg/kg

Question: And the inhibition [5]?
Answer: < 50%

Question: What about the inhibition [6] of the same compound?
Answer: < 50%

Question: And the inhibition [7]?
Answer: < 50%

Question: And the Activity (Mus musculus [8])?
Answer: Dose-dependent effect

Question: And the ED50 (Mus musculus [8])?
Answer: 42.1 mg/kg

Question: And the Cmax (Rattus norvegicus [9])?
Answer: 17400 ng/mL

Question: And the bioavailability [10]?
Answer: 75.1%

Question: And the LD50 at 24 h [11]?
Answer: > 2000 mg/kg

Question: And the inhibition (Rattus norvegicus [12])?
Answer: Dose-dependent effect

Question: And the ED50 (Rattus norvegicus [12]; 432 h)?
Answer: 50.2 mg/kg

Question: And the Activity (Mus musculus [13])?
Answer: Non-toxic

Question: What about the AUC(0-t) at 24 h [14] of the same compound?
Answer: 3300 ng·h/mL

Question: And the inhibition [15]?
Answer: < 50%

Question: And the inhibition [16]?
Answer: < 50%

Question: What about the inhibition [17] of the same compound?
Answer: < 50%

Question: What about the inhibition (Rattus norvegicus [18]) of the same compound?
Answer: Dose-dependent effect

Question: What about the ED50 (Rattus norvegicus [18]; 432 h) of the same compound?
Answer: 61.8 mg/kg

Question: What about the Time (Mus musculus [19]) of the same compound?
Answer: 37.41 s

Question: And the inhibition [20]?
Answer: < 50%

Question: What about the inhibition [21] of the same compound?
Answer: < 50%

Question: And the AUC(0-inf) [22]?
Answer: 55400 ng·h/mL

Question: What about the Tmax [23] of the same compound?
Answer: 30 min

Question: What about the Ki [24] of the same compound?
Answer: 1.06 nM

Source: ChEMBL document CHEMBL3351343, “Synthesis and biological evaluation of novel sigma-1 receptor antagonists based on pyrimidine scaffold as agents for treating neuropathic pain” (J Med Chem, 2014)
